Here are results for eight molecules from ChEMBL document CHEMBL1121848, “Inactivation of trypsin-like proteases by depsipeptides of p-guanidinobenzoic acid” (J Med Chem, 1981).

The nature of series [1]: Compound was evaluated for the reactivity in the inactivation of trypsin like enzyme. In a few lines: (§1)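 Each enzyme (10^-6 to 10^-9 M final) was incubated at 25 °C with inhibitor dissolved in water (10^-3 to 10^-6 M final) in 50 mM Pipes, pH 7.0, with 200 mM NaCl. Loss of activity was treated as first-order to give k_app. Reactivity was k_app divided by inhibitor concentration.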

Series [2] in a line: Second order rate constant was determined in the inactivation of HPK. In a few lines:
(§2)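 Trypsin or human plasma kallikrein (10^-6 to 10^-9 M final) was inactivated at 25 °C by ester in water (10^-3 to 10^-6 M final) in 50 mM Pipes, pH 7.0, with 200 mM NaCl. Activity decayed first-order. Individual constants k_2 (min⁻¹) and K_m (M) were resolved for each enzyme.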

Series [3] is described as follows: Second order rate constant was determined in the inactivation of trypsin. In outline:
as §2

Another series concerns Plasminogen. In words: Compound was evaluated for the reactivity in the inactivation of trypsin like enzyme plasmin. In a few lines: as §1
The target in series [4] is Urokinase-type plasminogen activator (Homo sapiens) (UniProt P00749). In words: Compound was evaluated for the reactivity in the inactivation of trypsin like Urokinase-type plasminogen activator. In outline:
as §1

The target of series [5] is Plasma kallikrein (Homo sapiens) (UniProt P03952). In words: Compound was evaluated for the reactivity in the inactivation of trypsin like enzyme Human plasma Kallikrein.
Chain of Plasma kallikrein (Homo sapiens) (P03952 whole entry, looked up): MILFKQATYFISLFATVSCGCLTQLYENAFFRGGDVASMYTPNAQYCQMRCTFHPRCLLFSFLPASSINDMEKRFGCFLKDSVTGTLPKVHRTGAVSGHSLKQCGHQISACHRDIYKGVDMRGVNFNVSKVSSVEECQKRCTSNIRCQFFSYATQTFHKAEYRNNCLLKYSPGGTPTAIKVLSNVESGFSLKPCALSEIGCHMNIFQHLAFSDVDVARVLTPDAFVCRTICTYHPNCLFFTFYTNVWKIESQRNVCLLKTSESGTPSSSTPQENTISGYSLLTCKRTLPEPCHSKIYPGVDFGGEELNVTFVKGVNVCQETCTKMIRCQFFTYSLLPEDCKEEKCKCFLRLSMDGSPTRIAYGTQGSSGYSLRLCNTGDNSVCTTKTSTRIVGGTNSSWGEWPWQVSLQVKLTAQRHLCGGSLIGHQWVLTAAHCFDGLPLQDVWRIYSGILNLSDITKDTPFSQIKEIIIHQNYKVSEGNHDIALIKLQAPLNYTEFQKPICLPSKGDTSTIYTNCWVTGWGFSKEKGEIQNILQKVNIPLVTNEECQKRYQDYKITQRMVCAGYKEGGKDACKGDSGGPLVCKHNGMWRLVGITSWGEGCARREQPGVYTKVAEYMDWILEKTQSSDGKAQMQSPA
A further series concerns the target Acrosin (Sus scrofa) (UniProt P08001). Description: Compound was evaluated for the reactivity in the inactivation of trypsin like boar acrosin.

Chain of Acrosin (Sus scrofa) (P08001 whole entry, looked up): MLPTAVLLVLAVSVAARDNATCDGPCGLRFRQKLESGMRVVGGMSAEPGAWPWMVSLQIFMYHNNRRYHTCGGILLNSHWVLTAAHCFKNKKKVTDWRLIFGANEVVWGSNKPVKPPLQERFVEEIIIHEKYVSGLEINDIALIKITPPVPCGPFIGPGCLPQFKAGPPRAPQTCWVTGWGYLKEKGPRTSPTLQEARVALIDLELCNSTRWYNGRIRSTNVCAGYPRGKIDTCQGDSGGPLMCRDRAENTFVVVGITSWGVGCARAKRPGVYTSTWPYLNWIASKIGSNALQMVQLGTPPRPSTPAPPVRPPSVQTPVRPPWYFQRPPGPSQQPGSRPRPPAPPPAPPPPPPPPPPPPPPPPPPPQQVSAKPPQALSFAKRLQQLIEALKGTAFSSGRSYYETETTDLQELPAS

Turning to `CC(=O)O.N=C(N)Nc1ccc(C(=O)OCC(N)=O)cc1`, the Reactivity stood at 17000 in series [1]; 644 in the series with Plasminogen; 300 in series [4]; 2800 in series [5]; 117000 on Acrosin (Sus scrofa). Also, the k2 in series [2] worked out at 1.25 min⁻¹; in series [3] it was 0.523 min⁻¹.

With `CC(=O)O.N=C(N)Nc1ccc(C(=O)OCC(=O)NC(Cc2ccccc2)C(N)=O)cc1` (centres undefined), the Reactivity turned out to be 46000 in series [1]; 753 in the series on Plasminogen; 21 in series [4]; 8600 in series [5]; 207000 at Acrosin (Sus scrofa). Further, the values for the k2 in series [2] and in series [3] were 0.74 min⁻¹ and 3.24 min⁻¹, respectively.

With `CC(=O)O.CC(C)C(NC(=O)COC(=O)c1ccc(NC(=N)N)cc1)C(N)=O` (centres undefined), the Reactivity in series [1] amounted to 11200; in the series with Plasminogen, 441; in series [4] it was 5; in series [5] it was 2000; on Acrosin (Sus scrofa) it was 114000. Also, the k2 in series [2] stood at 0.87 min⁻¹; in series [3], 0.74 min⁻¹.

In the case of `CC(=O)O.N=C(N)Nc1ccc(C(=O)OCC(=O)N[C@@H](Cc2ccccc2)C(=O)N2CCC[C@H]2C(N)=O)cc1`, the Reactivity in series [1] came to 32000; in series [5], 2600. Further, the figures for the k2 in series [2] and in series [3] were 0.83 min⁻¹ and 1.27 min⁻¹, respectively.

As to `CC(=O)O.C[C@H](NC(=O)COC(=O)c1ccc(NC(=N)N)cc1)C(=O)N[C@@H](Cc1ccccc1)C(N)=O`, the results for the Reactivity in series [1] and in series [5] were 13400 and 1400, respectively. Moreover, the values for the k2 in series [2] and in series [3] were 0.84 min⁻¹ and 0.748 min⁻¹, respectively.

For the molecule `CC(=O)O.CCOC(=O)c1ccc(NC(=N)N)cc1`, the Reactivity in series [1] was determined as 259; in series [4], 11; in series [5], 26; at Acrosin (Sus scrofa), 200000. Besides, the k2 in series [3] was 1.89 min⁻¹.

In the case of `CC(=O)O.CC(OC(=O)c1ccc(NC(=N)N)cc1)C(=O)NC(Cc1ccccc1)C(N)=O` (centres undefined), the Reactivity in series [1] worked out at 14200; in the series with Plasminogen, 743; in series [4], 32; in series [5], 3000. Besides, the k2 in series [2] came to 0.1 min⁻¹; in series [3] it was 3.7 min⁻¹.

With `CC(=O)O.N=C(N)Nc1ccc(C(=O)OCC(=O)NCC(=O)NCC(N)=O)cc1`, the Reactivity in series [1] came to 10200; in series [5], 2000. Further, the k2 in series [2] worked out at 0.344 min⁻¹; in series [3], 0.832 min⁻¹.
